In ChEMBL document CHEMBL2380256, “Discovery of novel Jak2-Stat pathway inhibitors with extended residence time on target” (Bioorg Med Chem Lett, 2013):
Active and inactive are the calls of the source. No cut-off for these calls is given here.

Key:
Homo sapiens = species on record: Homo sapiens; experiment: Selectivity ratio of IC50 for JAK3 (unknown origin) to IC50 for JAK2 (unknown origin)
Summary of the method: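 Jak2 and Jak3 enzyme IC50s determined at 5 mM ATP; the ratio is the Jak3 IC50 divided by the Jak2 IC50.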

[1] = Growth inhibition of mouse BA/F3 cells transfected with JAK3 TEL domain after 24 hrs by Alamar Blue assay; assay type: functional, cell-based; conditions: BaF3, 24 h
[2] = Growth inhibition of mouse BA/F3 cells transfected with JAK2 TEL domain after 24 hrs by Alamar Blue assay; assay type: functional; conditions: BaF3, 24 h
[3] = biological target: T1, Tyrosine-protein kinase JAK3 (Homo sapiens, UniProt P52333); experiment: Inhibition of JAK3 (unknown origin) using biotinylated poly-EY peptide as substrate after 60 mins by HTRF assay
T1 sequence (P52333 whole entry): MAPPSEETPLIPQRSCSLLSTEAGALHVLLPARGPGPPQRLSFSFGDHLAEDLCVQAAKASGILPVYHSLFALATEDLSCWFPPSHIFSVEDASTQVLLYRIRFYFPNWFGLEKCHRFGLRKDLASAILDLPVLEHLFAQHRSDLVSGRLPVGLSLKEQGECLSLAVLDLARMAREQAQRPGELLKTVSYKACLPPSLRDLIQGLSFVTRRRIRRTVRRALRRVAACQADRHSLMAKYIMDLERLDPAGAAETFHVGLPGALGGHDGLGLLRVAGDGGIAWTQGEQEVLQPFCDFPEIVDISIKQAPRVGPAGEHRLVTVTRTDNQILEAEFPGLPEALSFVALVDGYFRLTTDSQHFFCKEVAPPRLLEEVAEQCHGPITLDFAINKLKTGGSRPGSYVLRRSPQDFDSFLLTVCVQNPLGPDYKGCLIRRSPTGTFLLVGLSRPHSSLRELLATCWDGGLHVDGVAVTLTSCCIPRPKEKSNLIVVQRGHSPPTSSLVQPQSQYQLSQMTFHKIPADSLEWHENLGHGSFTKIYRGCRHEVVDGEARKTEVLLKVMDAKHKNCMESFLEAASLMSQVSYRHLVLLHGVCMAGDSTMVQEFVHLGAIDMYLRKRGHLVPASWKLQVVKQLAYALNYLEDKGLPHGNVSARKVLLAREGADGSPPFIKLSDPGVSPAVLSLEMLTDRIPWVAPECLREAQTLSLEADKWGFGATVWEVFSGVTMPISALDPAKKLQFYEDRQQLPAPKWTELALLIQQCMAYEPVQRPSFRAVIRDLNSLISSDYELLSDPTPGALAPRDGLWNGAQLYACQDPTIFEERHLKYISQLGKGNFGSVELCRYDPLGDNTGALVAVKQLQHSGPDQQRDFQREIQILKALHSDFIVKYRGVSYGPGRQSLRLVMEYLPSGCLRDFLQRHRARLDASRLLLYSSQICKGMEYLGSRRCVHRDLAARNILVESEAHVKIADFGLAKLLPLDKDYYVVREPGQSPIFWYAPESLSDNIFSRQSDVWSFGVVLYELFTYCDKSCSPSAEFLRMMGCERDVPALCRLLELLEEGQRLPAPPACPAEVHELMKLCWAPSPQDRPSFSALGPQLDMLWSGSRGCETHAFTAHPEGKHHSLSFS

[4] = biological target: T2, Tyrosine-protein kinase JAK2 (Homo sapiens, UniProt O60674); experiment: Inhibition of JAK2 (unknown origin) using biotinylated TYK2 peptide as substrate after 60 mins
T2 sequence (O60674 whole entry, the tested form may be a part): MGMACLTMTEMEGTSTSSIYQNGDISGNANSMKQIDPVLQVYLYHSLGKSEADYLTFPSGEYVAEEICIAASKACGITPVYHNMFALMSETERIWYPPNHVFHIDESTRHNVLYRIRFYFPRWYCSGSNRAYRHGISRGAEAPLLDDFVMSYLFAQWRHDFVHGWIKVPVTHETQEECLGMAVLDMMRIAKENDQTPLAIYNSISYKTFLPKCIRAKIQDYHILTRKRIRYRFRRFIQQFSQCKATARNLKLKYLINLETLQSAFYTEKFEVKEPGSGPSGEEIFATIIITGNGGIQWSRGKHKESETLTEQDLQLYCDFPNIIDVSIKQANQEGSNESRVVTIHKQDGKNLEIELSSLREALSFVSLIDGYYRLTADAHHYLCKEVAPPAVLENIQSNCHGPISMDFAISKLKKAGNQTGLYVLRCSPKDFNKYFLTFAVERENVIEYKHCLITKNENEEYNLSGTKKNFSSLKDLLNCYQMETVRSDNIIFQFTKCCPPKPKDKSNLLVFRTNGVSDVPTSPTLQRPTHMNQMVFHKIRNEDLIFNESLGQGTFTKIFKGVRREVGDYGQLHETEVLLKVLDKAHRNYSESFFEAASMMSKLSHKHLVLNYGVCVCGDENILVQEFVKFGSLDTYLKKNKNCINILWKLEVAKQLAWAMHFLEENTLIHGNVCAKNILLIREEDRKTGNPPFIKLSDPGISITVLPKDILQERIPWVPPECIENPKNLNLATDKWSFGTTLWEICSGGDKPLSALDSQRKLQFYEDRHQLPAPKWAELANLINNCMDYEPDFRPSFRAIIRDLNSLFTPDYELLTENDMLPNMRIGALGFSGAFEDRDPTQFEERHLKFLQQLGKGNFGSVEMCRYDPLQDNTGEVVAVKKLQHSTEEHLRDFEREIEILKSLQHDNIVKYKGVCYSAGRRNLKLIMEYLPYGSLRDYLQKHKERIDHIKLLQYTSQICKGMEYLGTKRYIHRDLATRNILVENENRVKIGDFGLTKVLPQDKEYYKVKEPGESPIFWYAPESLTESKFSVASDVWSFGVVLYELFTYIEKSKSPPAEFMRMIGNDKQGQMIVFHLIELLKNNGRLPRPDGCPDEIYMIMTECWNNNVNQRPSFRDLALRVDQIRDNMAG

[5] = Total plasma concentration in nude mouse allografted with mouse Ba/F3 cells expressing JAK2 TEL domain at 5 mg/kg, po qd measured at 6 hrs; assay type: ADME, organism-based, BaF3; set-up: dose 5 mg/kg, route oral
Summary of the method: (§1)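 Female nude mice implanted intravenously with Ba/F3 TEL-JAK2 cells on day 0 and dosed orally on day 10. Total plasma drug concentration was measured at the stated times post-dose, averaged over n = 3 per dose and time point.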

[6] = Total plasma concentration in nude mouse allografted with mouse Ba/F3 cells expressing JAK2 TEL domain at 5 mg/kg, po qd measured at 2 hrs; assay type: ADME, organism-based, BaF3; set-up: dose 5 mg/kg, route oral; summary of the method: as §1
[7] = Total plasma concentration in nude mouse allografted with mouse Ba/F3 cells expressing JAK2 TEL domain at 10 mg/kg, po qd measured at 2 hrs; assay type: ADME, organism-based, BaF3; set-up: dose 10 mg/kg, route oral; summary of the method: as §1
[8] = Total plasma concentration in nude mouse allografted with mouse Ba/F3 cells expressing JAK2 TEL domain at 10 mg/kg, po qd measured at 6 hrs; assay type: ADME, organism-based, BaF3; set-up: dose 10 mg/kg, route oral; summary of the method: as §1
[9] = Fraction unbound in nude mouse plasma allografted with mouse Ba/F3 cells expressing JAK2 TEL domain at 5 to 10 mg/kg, po qd after 6 hrs; assay type: ADME, organism-based, BaF3; set-up: dose 5-10 mg/kg, route oral
Mus musculus [10] = experiment: In vivo inhibition of JAK2 TEL domain (unknown origin) transfected in mouse Ba/F3 cells allografted in nude mouse assessed as inhibition of STAT5 phosphorylation at 5 mg/kg, po qd after 6 hrs; assay type: functional, organism-based; set-up: dose 5 mg/kg; conditions: BaF3
Summary of the method: (§2)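 Female nude mice implanted intravenously with Ba/F3 TEL-JAK2 cells on day 0 and given a single oral dose on day 10. pStat5 was measured at the stated times post-dose. % inhibition was scaled between vehicle and a control inhibitor as maximum and minimum, with n = 3 per dose and time point, reported as mean ±SD.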

Mus musculus [11] = experiment: In vivo inhibition of JAK2 TEL domain (unknown origin) transfected in mouse Ba/F3 cells allografted in nude mouse assessed as inhibition of STAT5 phosphorylation at 10 mg/kg, po qd after 6 hrs relative to vehicle-treated control; assay type: functional; conditions: BaF3, 6 h; summary of the method: as §2
Hepatocyte = experiment: Metabolic stability in human hepatocytes measured per 10^6 cells; assay type: ADME, cell-based
[12] = Volume of distribution at steady state in beagle dog at 5 mg/kg, po and 2.5 mg/kg, iv; assay type: ADME, organism-based, Canis lupus familiaris; conditions: in vivo, read-out: Vdss
Summary of the method: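 Male Beagle dogs. Oral 5 mg/kg in 0.1% HPMC; intravenous 2.5 mg/kg in HP-β-CD.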

[13] = Volume of distribution at steady state in CD1 mouse at 10 mg/kg, po and 3 mg/kg, iv; assay type: ADME, organism-based; conditions: in vivo, read-out: Vdss
Summary of the method: (§3)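 Single-dose PK: female CD-1 mice and male Han Wistar rats, 10 mg/kg po in 0.1% HPMC and 3 mg/kg iv in DMA/PEG/saline 40/40/20.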

[14] = Volume of distribution at steady state in Han Wistar rat at 10 mg/kg, po and 3 mg/kg, iv; assay type: ADME, organism-based; conditions: in vivo, read-out: Vdss
[15] = Clearance in beagle dog at 5 mg/kg, po and […] mg/kg, iv; assay type: ADME, organism-based, Canis lupus familiaris; conditions: in vivo, 2.5 mg/kg
[16] = Clearance in CD1 mouse at 10 mg/kg, po and 3 mg/kg, iv; assay type: ADME, organism-based; conditions: in vivo; summary of the method: as §3
[17] = Clearance in Han Wistar rat at 10 mg/kg, po and 3 mg/kg, iv; assay type: ADME, organism-based; conditions: in vivo; summary of the method: as §3
[18] = AUC in beagle dog at 5 mg/kg, po and […] mg/kg, iv; assay type: ADME, organism-based, Canis lupus familiaris; conditions: plasma
[19] = AUC in CD1 mouse at 10 mg/kg, po and 3 mg/kg, iv; assay type: ADME, organism-based; conditions: plasma; summary of the method: as §3
[20] = AUC in Han Wistar rat at 10 mg/kg, po and 3 mg/kg, iv; assay type: ADME, organism-based; conditions: plasma; summary of the method: as §3
[21] = Oral bioavailability in beagle dog at 5 mg/kg; assay type: ADME, organism-based, Canis lupus familiaris; conditions: in vivo
Summary of the method: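 Male Beagle dogs received 5 mg/kg po (0.1% HPMC) and 2.5 mg/kg iv (HP-β-CD). %F = (AUCpo × DoseIV)/(AUCIV × Dosepo) × 100.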

[22] = Oral bioavailability in CD1 mouse at 10 mg/kg; assay type: ADME, organism-based; conditions: in vivo
Summary of the method: (§4)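 Oral bioavailability in female CD-1 mice and male Han Wistar rats: 10 mg/kg po (0.1% HPMC) versus 3 mg/kg iv (DMA/PEG/saline 40/40/20). %F = (AUCpo × DoseIV)/(AUCIV × Dosepo) × 100.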

[23] = Oral bioavailability in Han Wistar rat at 10 mg/kg; assay type: ADME, organism-based; conditions: in vivo; summary of the method: as §4
[24] = Growth inhibition of human UKE1 cells harboring JAK2 V617F mutant after 2 days by [3H]-thymidine incorporation assay; assay type: functional
SET-2 = experiment: Growth inhibition of human SET2 harboring JAK2 V617F mutant after 24 hrs by Alamar Blue assay; assay type: functional; conditions: SET-2, 24 h
[25] = biological target: T2, Tyrosine-protein kinase JAK2; experiment: Competitive inhibition of JAK2 (unknown origin)

Structure (SMILES): Cc1cc(Nc2nc(N[C@@H](C)c3ncc(F)cn3)c(F)c(N3CCOCC3)n2)n[nH]1
- Ratio IC50 (Homo sapiens): 76
- GI50 ([1]; read-out: GI50): 0.39 µM
- GI50 [2]: 0.015 µM

Structure (SMILES): Cc1cc(Nc2nc(N[C@@H](C)c3ccc(F)cn3)c(F)c(N3CCN(S(C)(=O)=O)CC3)n2)n[nH]1
- GI50 [1]: 0.05 µM
- IC50 [3]: 0.02 µM
- IC50 [4]: 0.003 µM

Structure (SMILES): Cc1cc(Nc2nc(O[C@@H](C)c3ncc(F)cn3)c(F)c(N3CCOCC3)n2)n[nH]1
- concentration at 6 h [5]: 180 ng/mL
- concentration at 2 h [6]: 325 ng/mL
- concentration at 2 h [7]: 551 ng/mL
- concentration at 6 h [8]: 246 ng/mL
- fraction unbound at 6 h [9]: 0.16
- inhibition (Mus musculus [10]): Active
- inhibition in vivo at 10 mg/kg (Mus musculus [11]): > 80%
- Stability (Hepatocyte): < 2 µL/min/1e6 cells
- Vd [12]: 2.4 L/kg
- Vd [13]: 1.4 L/kg
- Vd [14]: 1.6 L/kg
- clearance [15]: 13 mL/min/kg
- clearance [16]: 17 mL/min/kg
- clearance [17]: 11 mL/min/kg
- AUC [18]: 8.5 µM·h
- AUC [19]: 14.7 µM·h
- AUC [20]: 27.5 µM·h
- bioavailability [21]: 56%
- bioavailability [22]: 64%
- bioavailability [23]: 74%
- GI50 [24]: 0.05 µM
- GI50 (SET-2): 0.078 µM
- Ki [25]: 0.00072 µM
- GI50 ([1]; read-out: GI50): 0.69 µM
- GI50 [2]: 0.006 µM
- IC50 [3]: 0.02 µM
- IC50 [4]: < 0.003 µM

Structure (SMILES): COc1cc(Nc2nc(N[C@@H](C)c3ncc(F)cn3)c(F)c(N3CCOCC3)n2)n[nH]1
- GI50 ([1]; read-out: GI50): 9.4 µM
- GI50 [2]: 0.16 µM
- IC50 [3]: 11.2 µM
- IC50 [4]: 0.037 µM

Structure (SMILES): Cc1cc(Nc2nc(N[C@@H](C)c3ccc(F)cn3)c(F)c(N3CCN(C)CC3)n2)n[nH]1
- GI50 ([1]; read-out: GI50): 0.38 µM
- IC50 [3]: 0.015 µM

Structure (SMILES): Cc1cc(Nc2nc(N[C@@H](C)c3ncc(F)cn3)c(F)c(N3CCOCC3)n2)[nH]n1
- IC50 [3]: 0.229 µM
- IC50 [4]: 0.003 µM

Structure (SMILES): Cc1cc(Nc2nc(N[C@@H](C)c3ncc(F)cn3)nc(N3CCOCC3)c2F)n[nH]1
- Ratio IC50 (Homo sapiens): > 10000

Structure (SMILES): Cc1cc(Nc2nc(O[C@@H](C)c3ncc(F)cc3F)c(F)c(N3CCOCC3)n2)n[nH]1
- GI50 [24]: 0.03 µM
- GI50 (SET-2): 0.018 µM
- GI50 ([1]; read-out: GI50): 0.43 µM
- GI50 [2]: 0.01 µM
- IC50 [3]: 0.045 µM
- IC50 [4]: 0.004 µM
